# PolyA inh: blocks polyadenylation in yeast reporter cells; S. cerevisiae SKY197-pL101 polyadenylation reporter, beta-gal luminescence; efflux-impaired pdr1/pdr3 knockout yeast; score 100 = 6 SD above DMSO; activity score, % at 12 µM; 300,000 compounds, 0.02% hits; AID 1875;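 active = lowest replicate activity score at least 50, where 100 means six control SD above control mean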;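 also: yeast exposed to compound for 9 h at 30 °C; higher score means more reporter readthrough which indicates perturbed polyadenylation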
# procasp7 counter: activates human procaspase-7, counter-screen for procaspase-3 activators; P55210; recombinant procaspase-7, Ac-DEVD-pNA absorbance 405 nm; D23A/D198A/D206A triple mutant, cannot self-cleave; scale: DMSO 0, 5 µM enzyme 100; activation, % at 8.5 µM; 330,000 compounds, 0.093% hits; AID 463210;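 active = percent activation above the screen-wide mean plus 3 SD, cut at about 25% in these data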
#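 System: Uncleavable procaspase-7 mutant enzyme; Amount: 2 µM procaspase-7 mutant as dispensed; Schedule: 1 h compound preincubation, 2 h substrate cleavage, 25 °C; Measured by: 405 nm absorbance of p-nitroaniline; Evaluation: percent activation from buffer-corrected 0–120 min absorbance change; Control set: low DMSO alone, high DMSO plus 5 µM PC-7.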
# procasp3 activ: procaspase-3 (human) activation; activation, % at 8.5 µM; recombinant procaspase-3 D3A, Ac-DEVD-pNA absorbance 405 nm; AID 463141; 330,000 compounds, 0.11% hits; P42574;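 active = activation above the mean of all tested compounds plus 3 SD, cut at about 21% in these data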
#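 material = Procaspase-3 D3A mutant | probe or stimulus = Ac-DEVD-pNA | compound = single dose, 8.5 µM nominal compound, 0.8% DMSO | timing = 1 h preincubation, 2 h reaction | measured by = 405 nm absorbance of p-nitroaniline, reads at 0 and 120 min | benchmarks = DMSO-only low control, 5 µM PC-3 D3A high control | repeats = singlicate, each compound tested once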
# AHR activator: activates the human aryl hydrocarbon receptor | AHR-responsive luciferase reporter cells, luminescence | activation, % at 5 µM | 320,000 compounds, 2.5% hits | AID 2796; in the data active = activation above about 47%
# AHR act cf: confirmation of human aryl hydrocarbon receptor activators; shares compounds with AHR activator; human cells, AHR-responsive luciferase reporter, luminescence; activation, % at 9 µM; 2,300 compounds, 87% hits; in the data active = activation above about 49%;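 also: HepG2 hepatoma cells carrying a DRE-driven firefly luciferase reporter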
# PXR act counter: activates human PXR in AHR activator counter-screen. shares compounds with AHR activator. activation, % at 11.6 µM. cell-based PXR reporter, luciferase luminescence. 2,300 compounds, 88% hits. AID 434939; in the data active = activation above about 11%;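 also: human hepatoma DPX-2 cells expressing full-length human PXR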
# Target sequence (O75469 whole entry, looked up): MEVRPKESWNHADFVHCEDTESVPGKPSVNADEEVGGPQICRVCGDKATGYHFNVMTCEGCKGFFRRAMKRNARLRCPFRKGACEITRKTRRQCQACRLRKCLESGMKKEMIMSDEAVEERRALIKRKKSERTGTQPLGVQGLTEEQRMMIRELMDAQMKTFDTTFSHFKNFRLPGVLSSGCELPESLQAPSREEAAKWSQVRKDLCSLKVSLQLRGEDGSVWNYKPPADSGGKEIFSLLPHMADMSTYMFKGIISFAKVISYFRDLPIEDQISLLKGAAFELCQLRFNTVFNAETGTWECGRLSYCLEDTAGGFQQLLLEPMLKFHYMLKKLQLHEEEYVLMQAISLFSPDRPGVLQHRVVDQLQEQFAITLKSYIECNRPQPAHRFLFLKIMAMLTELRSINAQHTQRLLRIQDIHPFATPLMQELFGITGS
# Numbers stand for hits; . = inactive; / = not tested or not shown. In the library only some 2.6% were active in any assay of this set; here they are far more common.
SMILES,PolyA inh,procasp7 counter,procasp3 activ,AHR activator,AHR act cf,PXR act counter
COc1cc(NC(=S)Nc2cccnc2)cc(OC)c1,.,.,.,116,65,23
O=C(NCc1ccc(Cl)cc1)C(=O)NCC1OCCN1S(=O)(=O)c1cc(F)ccc1F (stereo not given),.,.,.,.,/,/
Cc1nc(NCCCn2ccnc2)c2oc3ccccc3c2n1,.,.,.,79,110,23
O=C(N/N=C\c1ccncc1)c1ccc(Br)s1,.,/,/,/,/,/
Cc1ccc(-c2n[nH]c(=S)n2/N=C/c2cccn2C)cc1,.,.,.,.,/,/
Cc1cccc(NC(=S)NNC(=O)c2cccc([N+](=O)[O-])c2)c1,.,.,.,.,/,/
CN(C(=S)NC(=O)c1ccc(Cl)cc1)C1CCCCC1,.,.,.,91,113,94
Clc1ccc2[nH]c(-c3ccccc3)cc2c1,.,.,.,115,138,17
c1ccc2c(-c3nc(-c4ccncc4)no3)cccc2c1,.,.,.,99,114,15
CC1CCCC(NC(=O)COC(=O)COc2ccc(C#N)cc2)C1C (stereo not given),/,.,.,.,/,/
Fc1ccc2cc(-c3cccnc3)ncc2c1,/,.,.,.,/,/
Cc1ccccc1N1CCN(CCC(=O)Nc2ccc(F)cc2)CC1,.,.,.,.,/,/
S=C(NNc1ccc2ccccc2c1)NC1CCCCC1,.,.,.,108,90,99
N/C(=N\OC(=O)c1ccccc1F)c1cccc([N+](=O)[O-])c1,.,.,.,.,/,/
CCn1c2ccccc2c2cc(NC(=O)COC(=O)c3ccc(O)cc3)ccc21,.,.,.,.,/,/
CCOc1ccc(NC(=O)CNC(=O)COc2ccccc2)cc1,.,.,.,121,.,11
COc1ccc(-n2nc3cc(N)c(Br)cc3n2)cc1,.,.,.,98,124,30
O=C(Nc1ccc(-c2csc(Nc3ccccc3)n2)cc1)c1ccccc1,.,.,.,.,/,/
COc1ccc2c(c1)nc(NCCCO)n2Cc1ccccc1,.,.,.,.,/,/
CCc1ccc(S(=O)(=O)/N=C2\C=CC(=O)c3ccccc32)cc1,/,.,.,112,93,164
COc1ccc(OC)c(-c2csc(NC(=O)COC(=O)c3ccc(NC(=O)CC#N)cc3)n2)c1,/,.,.,80,.,.
Cc1ccc(-c2cn(-c3ccccc3)c(=S)[nH]2)cc1C,.,.,.,81,.,38
CCOc1cc(/C=N/NC(N)=S)cc(Br)c1OCc1ccccc1C,.,.,.,.,/,/
C=C(C)CNC(=S)N=Nc1c(O)[nH]c2ccc([N+](=O)[O-])cc12,.,.,.,.,/,/
COc1ccc(Cn2c(S(=O)(=O)CC(N)=O)nc3ccccc32)cc1[N+](=O)[O-],.,.,.,.,/,/
SMILES,PolyA inh,procasp7 counter,procasp3 activ,AHR activator,AHR act cf,PXR act counter
Cc1ccc(OCc2nc(C#N)c(NCc3ccco3)o2)cc1,.,.,.,.,/,/
CCOc1ccc(NC(=O)c2cnc3scc(C)n3c2=O)cc1,.,.,.,90,129,22
Cc1cc(C)nc(Nc2ncc(O)n2-c2ccccc2)n1,.,.,.,90,61,/
COc1ccccc1NC(=O)c1ccc([N+](=O)[O-])cc1[N+](=O)[O-],.,.,.,104,94,29
CON/C=C(\C=Nc1ccc(C(F)(F)F)cc1)c1ncc(C(F)(F)F)cc1Cl,.,.,.,108,103,31
O=C(Nc1ccc(F)c(Cl)c1)C1CCCC1,.,.,.,.,/,/
O=C(/C(=C\c1ccccc1)c1nc2ccccc2[nH]1)c1ccc(Cl)cc1,.,.,.,80,.,117
COc1cccc(CNC(=O)C2CCCN(c3cnccn3)C2)c1 (stereo not given),.,.,.,.,/,/
CCN=C1S/C(=C\c2cc(Br)c(O)c(OC)c2)C(=O)N1CC,.,/,/,/,/,/
CC(=O)Nc1cccc(-c2csc(Nc3ccc(C)cn3)n2)c1,.,.,.,145,.,34
CC(C)c1ccc(NC(=S)Nc2cccc3ccccc23)cc1,.,.,.,90,90,81
CC(C)CNS(=O)(=O)c1cc2c3c(c1)CCC(=O)N3CCC2,.,.,.,.,/,/
CCOc1cccc(C(=O)Nc2ccc3[nH]ncc3c2)c1,.,.,.,93,.,23
Fc1ccc(/C=N/NC(=S)Nc2cccnc2)cc1F,.,.,.,99,92,14
COc1cccc(OC)c1C(=O)Nc1nc2ccc([N+](=O)[O-])cc2s1,.,.,.,81,75,.
O=C(N/N=C/C=C\c1ccccc1[N+](=O)[O-])c1cccnc1,.,.,.,.,/,/
CCn1c(O)c(N=NC(=O)CNc2cccc(C)c2)c2ccccc21,.,.,.,.,/,/
COc1ccccc1N1CCN(C2CC(=O)N(c3cccc(Cl)c3)C2=O)CC1 (stereo not given),.,.,.,.,/,/
CC/C(=N\NC(=S)Nc1cccc(C)c1)c1ccccc1,.,.,.,87,55,24
O=C1c2cccc3cccc(c23)C(=O)N1CCN1CCN(CC(O)COc2ccccc2)CC1 (stereo not given),.,.,.,87,59,16
O=C(Nc1cc(S(=O)(=O)N2CCOCC2)ccc1OCC(F)(F)F)C1=COCCO1,.,.,.,.,/,/
Cc1[nH]c2ccccc2c1SCc1ccccc1,.,.,.,128,103,38
Cc1ccc(/C=N\Nc2nc3ccc(Cl)cc3[nH]2)o1,.,.,.,165,117,22
Cc1ccc(CCN2C(=O)c3ccccc3C2C(=O)NCc2cccnc2)cc1 (stereo not given),.,.,.,.,/,/
O=C(Nc1cccc(-c2csc(Nc3ccc(Cl)cc3)n2)c1)c1cccc(C(F)(F)F)c1,.,.,.,106,.,25
SMILES,PolyA inh,procasp7 counter,procasp3 activ,AHR activator,AHR act cf,PXR act counter
COCCn1c(Cc2ccccc2)nnc1SCC(=O)NC1CCCCC1,.,.,.,.,/,/
COc1ccc(/C=C2\SC(=N)N(c3nccs3)C2=O)cc1OC,.,.,.,85,53,17
CC(C)C(=O)Nc1ccc(-c2csc(-c3ccccc3)n2)cc1,.,.,.,.,/,/
CC(=O)Nc1ccc(NC(=O)N(c2ccccc2)c2ccccc2)cc1,.,.,.,.,/,/
O=C(NNC(=O)C1CC1)c1cc2cc3ccccc3nc2s1,.,.,.,110,72,12
O=C(NNC(=O)c1cc2cc3ccccc3nc2s1)c1ccc(F)cc1,.,.,.,91,.,12
CON/C=C(\C=Nc1ccc(Cl)cc1)c1ncc(C(F)(F)F)cc1Cl,.,.,.,112,93,14
C/C(=N/NC(=S)Nc1cccc(C)c1)c1cccc([N+](=O)[O-])c1,.,.,.,106,83,100
NC(=S)NN=Cc1ccc(-c2ccc(S(=O)(=O)Nc3ncccn3)cc2)o1,/,.,.,.,/,/
